Bioassay records from PubChem.
M4 antag = CHRM4 antagonism in calcium assay; P08173; CHO-hM4 cells, ACh EC80, Fluo-8 calcium fluorescence; inhibition, % at 3 µM; 360,000 tested, 0.73% active;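 active = inhibition above its plate's cutoff, the mean inhibition of sample wells plus 3 SD, cut at about 27% in these data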;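 also: 0% = acetylcholine EC80 with DMSO and 100% = DMSO without agonist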
Target sequence (P08173 whole entry, looked up): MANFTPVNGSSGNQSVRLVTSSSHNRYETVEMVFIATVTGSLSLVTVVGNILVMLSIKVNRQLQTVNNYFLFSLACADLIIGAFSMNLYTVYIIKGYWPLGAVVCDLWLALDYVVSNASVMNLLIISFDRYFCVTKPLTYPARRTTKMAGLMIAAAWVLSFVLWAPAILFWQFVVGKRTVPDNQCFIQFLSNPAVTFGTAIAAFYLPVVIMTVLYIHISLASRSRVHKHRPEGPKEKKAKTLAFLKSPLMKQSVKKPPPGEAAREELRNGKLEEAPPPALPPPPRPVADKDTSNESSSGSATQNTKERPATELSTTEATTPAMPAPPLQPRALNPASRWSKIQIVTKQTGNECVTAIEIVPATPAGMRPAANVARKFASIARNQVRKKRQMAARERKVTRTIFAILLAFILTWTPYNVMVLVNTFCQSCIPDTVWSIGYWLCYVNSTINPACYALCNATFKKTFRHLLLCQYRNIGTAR
CHRM5 PAM = CHRM5 positive allosteric modulation; P08912; CHO-K1 hM5, Fluo-8 calcium, ACh EC20 PAM; 0% = ACh EC20, 100% = ACh EC100; activation, % at 3 µM; 360,000 tested, 0.3% active;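 active = activation above the run cutoff, the mean activation of all test compounds plus 3 SD, cut at about 18% in these data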
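Measured by: Fluo-8 calcium fluorescence; material: human M5 receptor in CHO-K1 cells; schedule: Post-acetylcholine fluorescence recording 140 s; benchmarks: low control EC20 acetylcholine (0%), high control EC100 acetylcholine (100%); read-out: Max/basal fluorescence ratio as % of EC20–EC100 ACh window; compound: single dose, 3 µM nominal final test concentration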
M4 PAM = positive allosteric modulators of human muscarinic M4 receptor. activation, % at 3 µM. AID 624126. CHO-K1 hM4/Gqi5, Fluo-8 calcium fluorescence, ACh EC20; 0% = ACh EC20, 100% = maximal ACh. 360,000 tested, 0.4% active. P08173;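 active = activation above its plate's cutoff, the mean activation of sample wells plus 3 SD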
M5 antag = blocks acetylcholine activation of human M5 receptor. CHO-hM5 cells, Fluo-8 calcium fluorescence, ACh EC80. AID 624040. inhibition, % at 3 µM. 360,000 tested, 0.59% active;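 active = inhibition above a per-plate cutoff, the mean of that plate's test compounds plus 3 SD, cut at about 27% in these data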;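 also: 0% = acetylcholine EC80 with DMSO and 100% = DMSO without agonist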
M5 ag = agonists of human muscarinic M5 receptor (CHRM5) | CHO-K1 hM5 cells, Fluo-8 calcium fluorescence; 0% DMSO wells, 100% maximal acetylcholine response | activation, % at 3 µM | 360,000 tested, 0.19% active;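 active = activation above the run's mean over test compounds plus 3 SD, cut at about 23% in these data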;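 also: signal is peak over basal fluorescence ratio across the kinetic read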
M4 ag = CHRM4 agonism in calcium assay; AID 624127; 360,000 tested, 0.14% active; activation, % at 3 µM; CHO-K1 hM4/Gqi5, Fluo-8 calcium fluorescence; vehicle 0%, full acetylcholine response 100%; P08173;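 active = activation above the run mean over all test wells plus 3 SD, cut at about 32% in these data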;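 also: peak over basal fluorescence ratio per well then scaled between controls; 0% = DMSO wells and 100% = acetylcholine at EC100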
* hit, by the source's call; ! = a repeat was not active. An excerpt weighted towards active compounds, which were near 1.8% of everything screened.

How did N#CC(=C1C=CC(=NO)C(Cl)=C1)c1ccc(Cl)cc1 do in these assays?
M4 antag: 39*; CHRM5 PAM: 3; M4 PAM: -6; M5 antag: 5; M5 ag: -3; M4 ag: 2

What do the screens show for `O=C(CCNS(=O)(=O)c1ccccc1)NNC(=O)c1cccc(Cl)c1`?
M4 antag: -2; CHRM5 PAM: 4; M4 PAM: 18; M5 antag: 3; M5 ag: 6; M4 ag: 1

What do the screens show for `Cc1ccc2nc(NCCNC(=O)c3ccccc3)c(C#N)cc2c1`?
M4 antag: 51*; CHRM5 PAM: 12; M4 PAM: -14; M5 antag: 5; M5 ag: 0; M4 ag: 0

What do the screens show for `O=C(Nc1ccn(C2CCC(CO)O2)c(=O)n1)c1ccccc1` (centres undefined)?
M4 antag: 6; CHRM5 PAM: -2; M4 PAM: 11; M5 antag: 0; M5 ag: 1; M4 ag: 0

How did COc1cc(C(=O)Nc2ccc3c(c2)N(C(=O)CCN(C)C)c2ccccc2CC3)cc(OC)c1OC do in these assays?
M4 antag: 30*; CHRM5 PAM: -21; M4 PAM: -21; M5 antag: 16; M5 ag: -9; M4 ag: 1

What do the screens show for `CCOc1ccc(N(CC(=O)NCCc2ccccc2)C(=O)c2csnn2)cc1`?
M4 antag: -29; CHRM5 PAM: -5; M4 PAM: 16*; M5 antag: 4; M5 ag: -2; M4 ag: 2

How did COc1ccc(C(C#N)=C2C=CC(=NO)C=C2)cc1 do in these assays?
M4 antag: 5; CHRM5 PAM: -2; M4 PAM: -11; M5 antag: -2; M5 ag: 0; M4 ag: 1

Results for Cc1ccc(S(=O)(=O)NCCNS(=O)(=O)c2ccc(C)cc2)cc1 ?
M4 antag: 4; CHRM5 PAM: -7; M4 PAM: -1; M5 antag: 4; M5 ag: -2; M4 ag: 5

Results for COc1ccc2cc3[n+](cc2c1OC)CCc1cc2c(cc1-3)OCO2 ?
M4 antag: 41*!; CHRM5 PAM: -4; M4 PAM: -14; M5 antag: -3; M5 ag: 0; M4 ag: 0

What do the screens show for `CCCc1ncc(C(O)(c2ccccc2)c2ccc(C)cc2)n1C` (centres undefined)?
M4 antag: 50*; CHRM5 PAM: -19; M4 PAM: -19; M5 antag: 73*; M5 ag: -9; M4 ag: 3

How did O=C(NCCCc1ccccc1)c1cccc(NC(=O)C2CCCCC2)c1 do in these assays?
M4 antag: -32; CHRM5 PAM: -10; M4 PAM: -1; M5 antag: 3; M5 ag: 1; M4 ag: 11

What do the screens show for `CC#CC[N+](C)(C)CCCCCCCC`?
M4 antag: 12; CHRM5 PAM: -2; M4 PAM: -6; M5 antag: 1; M5 ag: -15; M4 ag: 0

Results for O=C(N/N=C/C=C/c1ccccc1)C1CC1c1ccccc1 (centres undefined) ?
M4 antag: 4; CHRM5 PAM: -2; M4 PAM: 17*; M5 antag: -10; M5 ag: -10; M4 ag: 3

Results for N#CC1c2ccccc2C=CN1C(=O)N(c1ccccc1)c1ccccc1 (centres undefined) ?
M4 antag: -9; CHRM5 PAM: -2; M4 PAM: 1; M5 antag: 11; M5 ag: -3; M4 ag: -1

How did COc1ccccc1N1CCN(S(=O)(=O)c2ccc3c(c2)oc(=O)n3C)CC1 do in these assays?
M4 antag: 2; CHRM5 PAM: -13; M4 PAM: 1; M5 antag: 27*; M5 ag: -2; M4 ag: 2

How did CON(C)C(=O)CCN(Cc1ccccc1)C(=O)OC(C)(C)C do in these assays?
M4 antag: -7; CHRM5 PAM: 19*; M4 PAM: 12; M5 antag: -5; M5 ag: -4; M4 ag: 2

Results for CCOC(=O)C1(CCOc2ccccc2)CCN(Cc2ccc(OCCO)cc2)CC1 ?
M4 antag: 1; CHRM5 PAM: -5; M4 PAM: -5; M5 antag: 3; M5 ag: -20; M4 ag: 3

How did COC(=O)/C(=C\C(=O)c1ccccc1)Nc1ccc(OC)cc1 do in these assays?
M4 antag: -1; CHRM5 PAM: 27*; M4 PAM: 0; M5 antag: 30*; M5 ag: 3; M4 ag: 1

How did O=C(/C=C/c1ccccc1)NC(NC(=S)Nc1ccc(Cl)cc1)C(Cl)(Cl)Cl (centres undefined) do in these assays?
M4 antag: 10; CHRM5 PAM: -31; M4 PAM: -6; M5 antag: 15; M5 ag: -3; M4 ag: 8

How did Cn1cnc([N+](=O)[O-])c1S(=O)(=O)Oc1ccc(Cl)cc1 do in these assays?
M4 antag: 28*; CHRM5 PAM: -14; M4 PAM: -9; M5 antag: 26; M5 ag: -3; M4 ag: 3

How did O=C(O)C1CCCN1S(=O)(=O)c1cccc(S(=O)(=O)N2CCCC2C(=O)O)c1 (centres undefined) do in these assays?
M4 antag: 32*; CHRM5 PAM: 6; M4 PAM: 15; M5 antag: 5; M5 ag: 2; M4 ag: 1

Results for CCN1/C(=C/c2ccc3cc(C)cc(C)c3[n+]2CC)Sc2cc(C)ccc21 ?
M4 antag: 21; CHRM5 PAM: -23; M4 PAM: -6; M5 antag: 31*; M5 ag: 5; M4 ag: 20

Results for CCOc1ccc(Nc2nc(N)nc(CSC(=S)N3CCOCC3)n2)cc1 ?
M4 antag: 2; CHRM5 PAM: -26; M4 PAM: -22; M5 antag: 34*; M5 ag: -10; M4 ag: 14

Results for Cc1cc(N2CCOCC2)ccc1/C=C\[N+](=O)[O-] ?
M4 antag: 20; CHRM5 PAM: 2; M4 PAM: -7; M5 antag: 31*; M5 ag: 16; M4 ag: 6

What do the screens show for `COc1ccccc1C(=O)Oc1ccc(C(C)(C)C)cc1`?
M4 antag: -19; CHRM5 PAM: 26*; M4 PAM: -2; M5 antag: 17; M5 ag: -10; M4 ag: 0
